According to ChEMBL document CHEMBL1137397, “Identification of selective, nonpeptidic nitrile inhibitors of cathepsin s using the substrate activity screening method” (J Med Chem, 2006):

Tests used:
Conditions in all cases: Homo sapiens
[1] = substrate: CCCC[C@@H](C(=O)Nc1ccc2c(C)c(CC(=O)O)c(=O)oc2c1)n1cc([C@@](C)(NC(=O)c2ccccc2)C(C)C)nn1; assay: (§1) Binding affinity to cathepsin S
Summary of the method: (§2)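 Cathepsin S at 0.6 nM in pH 6.1 100 mM sodium phosphate with 100 mM NaCl, 1 mM DTT, 1 mM EDTA and 0.001% Tween-20. Enzyme preincubated 5 min at 37 °C with five inhibitor concentrations (10-90% inhibition), in duplicate. Cbz-Leu-Arg-AMC added at 5 and 2.5 µM, then AMC read (ex 355/em 450 nm) over 5 min. Ki by Dixon method.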

[2] = substrate: CCCC[C@@H](C(=O)Nc1ccc2c(C)c(CC(=O)O)c(=O)oc2c1)n1cc([C@@](C)(NC(=O)c2ccccc2)C2CCCCC2)nn1; assay: as §1; summary of the method: as §2
[3] = substrate: CCCC[C@@H](C(=O)Nc1ccc2c(C)c(CC(=O)O)c(=O)oc2c1)n1cc([C@@](C)(NC(=O)c2ccsc2)C(C)C)nn1; assay: as §1; summary of the method: as §2
[4] = substrate: CCCC[C@@H](C(=O)Nc1ccc2c(C)c(CC(=O)O)c(=O)oc2c1)n1cc([C@@](C)(NC(=O)c2ccsc2)C2CCC(C)CC2)nn1; assay: as §1; summary of the method: as §2
[5] = substrate: CCCC[C@@H](C(=O)Nc1ccc2c(C)c(CC(=O)O)c(=O)oc2c1)n1cc([C@@](C)(NC(=O)c2ccsc2)C2CCCCC2)nn1; assay: as §1; summary of the method: as §2

B1: Cathepsin S (Homo sapiens), P25774 (protein)
chain: MKRLVCVLLVCSSAVAQLHKDPTLDHHWHLWKKTYGKQYKEKNEEAVRRLIWEKNLKFVMLHNLEHSMGMHSYDLGMNHLGDMTSEEVMSLMSSLRVPSQWQRNITYKSNPNRILPDSVDWREKGCVTEVKYQGSCGACWAFSAVGALEAQLKLKTGKLVSLSAQNLVDCSTEKYGNKGCNGGFMTTAFQYIIDNKGIDSDASYPYKAMDQKCQYDSKYRAATCSKYTELPYGREDVLKEAVANKGPVSVGVDARHPSFFLYRSGVYYEPSCTQNVNHGVLVVGYGDLNGKEYWLVKNSWGHNFGEEGYIRMARNKGNHCGIASFPSYPEI
With B1 the Km [1] was 410 µM, the Km [2] was 57 µM and the Km [3] was 300 µM. The Km [4] was 17 µM and the Km [5] was 13 µM.
